Assay results reported in ChEMBL document CHEMBL1671640, “Antifungal activities of human beta-defensins HBD-1 to HBD-3 and their C-terminal analogs Phd1 to Phd3” (Antimicrob Agents Chemother, 2009).
Converted amounts (≈) assume the structure as drawn. The source made the active and inactive calls. The calls are words filed in the database; no cut-off is given here. Where a SMILES comes first, the peptide text is derived from it. Bridges are numbered along the chain shown (N, C = ends).

Legend:
Candida albicans [1] = test: Antifungal activity against Candida albicans ATCC 18804 after 24 hrs; format: functional; details: ATCC 18804, 24 h
How it was run: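 Mid-log C. albicans (subcultured 2 h in YEPD after 20 h aerobic growth at 30°C), washed and resuspended at 10^6 cells/ml in 10 mM phosphate buffer pH 7.4. Exposed to peptides for 2 h at 30°C, then diluted, plated on YEPD agar and incubated 24 h at 30°C. MFC = concentration giving no viable colonies. Averages of three independent experiments in duplicate.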

Candida albicans [2] = test: Fungicidal activity against Candida albicans ATCC 18804 at MFC pretreated with 50 uM carbonyl cyanide m-chlorophenylhydrazone for 2 hrs at 30 deg C; format: functional, organism-based
How it was run: (§1)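 Mid-log cells at 10^6/ml in phosphate buffer were preincubated 2 h at 30°C with shaking with 5 mM sodium azide or 50 µM CCCP. Peptides were then added at MFC for 2 h at 30°C. Cells plated on YEPD agar for 24 h and colonies counted as percent killing. Three independent experiments in duplicate.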

Candida albicans [3] = test: Fungicidal activity against Candida albicans ATCC 18804 at MFC pretreated with 5 mM sodium azide for 2 hrs at 30 deg C; format: functional, organism-based; how it was run: as §1
Candida albicans [4] = test: Fungicidal activity against Candida albicans ATCC 18804 at MFC in presence of 25 mM NaCl; format: functional, organism-based
How it was run: (§2)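 Mid-log cells at 10^6/ml in 10 mM phosphate buffer pH 7.4 containing added NaCl (25 or 100 mM), CaCl2 (0.5 or 5 mM) or MgCl2 (0.5 or 25 mM). Peptides at the stated multiple of MFC, 2 h at 30°C. Aliquots diluted and plated on YEPD agar for 24 h. Colonies counted and percent killing calculated. Three independent experiments in duplicate.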

Candida albicans [5] = test: Fungicidal activity against Candida albicans ATCC 18804 at MFC in presence of 100 mM NaCl; format: functional, organism-based; how it was run: as §2
Candida albicans [6] = test: Fungicidal activity against Candida albicans ATCC 18804 at MFC in presence of 0.5 mM Ca2+; format: functional, organism-based; how it was run: as §2
Candida albicans [7] = test: Fungicidal activity against Candida albicans ATCC 18804 at MFC in presence of 0.5 mM Mg2+; format: functional, organism-based; how it was run: as §2
Candida albicans [8] = test: Fungicidal activity against Candida albicans ATCC 18804 at MFC in presence of 5 mM CaCl2; format: functional, organism-based; how it was run: as §2
Candida albicans [9] = test: Fungicidal activity against Candida albicans ATCC 18804 at MFC in presence of 0.5 mM MgCl2; format: functional, organism-based; how it was run: as §2
[10] = Toxicity in human Erythrocyte assessed as hemolysis upto 75 uM; format: cell-based
How it was run: (§3)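 Human erythrocytes from heparinized blood, washed three times in 5 mM HEPES pH 7.4 with 150 mM NaCl. 10^7 cells/ml incubated with a range of peptide concentrations for 30 min at 37°C with gentle mixing. Supernatant absorbance read at 540 nm. 0.1% Triton X-100 lysis taken as maximum.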

[11] = Toxicity in human Erythrocyte assessed as hemolysis at 100 uM; format: cell-based; details: erythrocytes, read-out: Activity; how it was run: as §3
[12] = Drug localization in membranes of Candida albicans ATCC 18804 at 50% MFC by confocal microscopy; format: ADME
How it was run: (§4)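 C. albicans treated 15 min at 30°C with N-terminally carboxyfluorescein-labelled peptides at 50% MFC plus 4 µg/ml propidium iodide. Untreated cells served as control. Examined by confocal microscopy using 488- and 543-nm laser lines, 63× water objective and 1 airy unit optical sections.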

Candida albicans [13] = test: Induction of membrane damage in Candida albicans ATCC 18804 at 50% MFC by propidium iodide staining; format: functional, organism-based; how it was run: as §4
Candida albicans [14] = test: Drug uptake in Candida albicans ATCC 18804 assessed as cellular localization at MFC50 by confocal fluorescence microscopy; format: ADME, organism-based; details: in vivo; how it was run: as §4
Candida albicans [15] = test: Fungicidal activity against Candida albicans ATCC 18804 assessed as […] killing rate at 2 times MFC in presence of 100 mM NaCl; format: functional; how it was run: as §2
Candida albicans [16] = test: Induction of membrane damage in Candida albicans ATCC 18804 by Sytox green dye influx assay; format: functional, organism-based
How it was run: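 Mid-log cells (10^7 CFU/ml) washed and resuspended in phosphate buffer with 1 µM Sytox green at 30°C. Once basal fluorescence was constant, peptide was added and the fluorescence increase recorded at excitation 488 nm and emission 540 nm.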

Candida albicans [17] = test: Fungicidal activity against Candida albicans ATCC 18804 at MFC in presence of 25 mM MgCl2; format: functional, organism-based; how it was run: as §2

Structure (SMILES)	MFC (Candida albicans [1]) [µM]	fungicidal activity (active/not active) (Candida albicans [2])	inhibition (Candida albicans [3])	inhibition (Candida albicans [4])	inhibition (Candida albicans [5])	inhibition (Candida albicans [6])	inhibition (Candida albicans [7])	inhibition (Candida albicans [8])	inhibition (Candida albicans [9])	Activity [10]	hemolysis at 100 µM [11] [%]	Drug uptake [12]	Activity (Candida albicans [13])	Drug uptake (Candida albicans [14])	inhibition (percent killing) (Candida albicans [15]) [%]	Activity (Candida albicans [16])	inhibition (Candida albicans [17])
CC[C@H](C)[C@@H]1NC(=O)[C@H](CCCCN)NC(=O)[C@H]([C@@H](C)O)NC(=O)[C@H](Cc2ccccc2)NC(=O)[C@H]([C@@H](C)CC)NC(=O)[C@@H]2CCCN2C(=O)[C@@H](NC(=O)[C@H](C)N)CSSC[C@@H](C(=O)N[C@@H](CCCCN)C(=O)O)NC(=O)[C@H](CCCCN)NC(=O)[C@H](C)NC(=O)[C@H](CCCCN)NC(=O)CNC(=O)[C@H](CCCNC(=N)N)NC(=O)[C@H](Cc2ccc(O)cc2)NC(=O)[C@H]([C@@H](C)O)NC(=O)CNC(=O)[C@H](CCC(N)=O)NC1=O (H-ACPIFTKIQGTYRGKAKCK-OH; disulfide 2-18)	18 (≈ 38 µg/mL)	Active	Active	Active	inactive	Active	Active	inactive	Active	Non-toxic	15	Active	Active	Active	50	Active	–
CC[C@H](C)[C@@H]1NC(=O)[C@H](CCC(N)=O)NC(=O)[C@H](CCCCN)NC(=O)[C@H](Cc2ccc(O)cc2)NC(=O)[C@H](CCCNC(=N)N)NC(=O)[C@H](CCCNC(=N)N)NC(=O)[C@@H]2CCCN2C(=O)[C@@H](NC(=O)[C@@H](N)Cc2ccccc2)CSSC[C@@H](C(=O)N[C@@H](CCCCN)C(=O)O)NC(=O)[C@H](CCCCN)NC(=O)[C@H]([C@@H](C)O)NC(=O)CNC(=O)[C@@H]2CCCN2C(=O)[C@H](CC(C)C)NC(=O)CNC(=O)[C@H]([C@@H](C)O)NC(=O)CNC1=O (H-FCPRRYKQIGTGLPGTKCK-OH; disulfide 2-18)	18 (≈ 38.7 µg/mL)	Active	Active	Active	inactive	Active	Active	inactive	Active	Non-toxic	15	Active	Active	Active	50	Active	–
CC[C@H](C)[C@@H]1NC(=O)[C@H](CCCCN)NC(=O)[C@H]([C@@H](C)O)NC(=O)[C@H](Cc2ccccc2)NC(=O)[C@H]([C@@H](C)CC)NC(=O)[C@@H]2CCCN2C(=O)[C@@H]2CSSC[C@@H](C(=O)N[C@@H](CCCCN)C(=O)O)NC(=O)[C@@H]3CSSC[C@H](NC(=O)[C@H](CC(N)=O)NC(=O)[C@H](Cc4ccc(O)cc4)NC(=O)[C@H](Cc4cnc[nH]4)NC(=O)[C@@H](N)CC(=O)O)C(=O)N[C@@H](C(C)C)C(=O)N[C@@H](CO)C(=O)N[C@@H](CO)C(=O)NCC(=O)NCC(=O)N[C@@H](CCC(N)=O)C(=O)N[C@@H](CSSC[C@H](NC(=O)[C@H]([C@@H](C)O)NC(=O)CNC(=O)[C@H](CCC(N)=O)NC1=O)C(=O)N[C@@H](Cc1ccc(O)cc1)C(=O)N[C@@H](CCCNC(=N)N)C(=O)NCC(=O)N[C@@H](CCCCN)C(=O)N[C@@H](C)C(=O)N[C@@H](CCCCN)C(=O)N3)C(=O)N[C@@H](CC(C)C)C(=O)N[C@@H](Cc1ccc(O)cc1)C(=O)N[C@@H](CO)C(=O)N[C@@H](C)C(=O)N2 (H-DHYNCVSSGGQCLYSACPIFTKIQGTCYRGKAKCCK-OH; disulfide 5-34, 12-27, 17-35)	7 (≈ 27.5 µg/mL)	inactive	inactive	inactive	inactive	–	–	inactive	Active	–	–	–	–	–	50	–	–
CC[C@H](C)[C@@H]1NC(=O)[C@H](CCC(N)=O)NC(=O)[C@H](CCC(=O)O)NC(=O)[C@H](CCC(=O)O)NC(=O)[C@H](CCCCN)NC(=O)[C@@H]2CCCN2C(=O)[C@H](CC(C)C)NC(=O)[C@@H](NC(=O)[C@@H](N)CO)CSSC[C@@H](C(=O)N[C@@H](CCCNC(=N)N)C(=O)N[C@@H](CCCNC(=N)N)C(=O)N[C@@H](CCCCN)C(=O)N[C@@H](CCCCN)C(=O)O)NC(=O)[C@H](CCCCN)NC(=O)[C@H](CCCNC(=N)N)NC(=O)CNC(=O)[C@H](CCCNC(=N)N)NC(=O)[C@H]([C@@H](C)O)NC(=O)[C@H](CO)NC(=O)[C@H](CCCCN)NC(=O)CNC1=O (H-SCLPKEEQIGKSTRGRKCRRKK-OH; disulfide 2-18)	16 (≈ 41.4 µg/mL)	Active	Active	Active	inactive	Active	Active	–	–	Non-toxic	15	Active	Active	Active	50	Active	Active
